Here are results for 2 compounds from ChEMBL document CHEMBL2331336, “Discovery and structure-activity relationship of 1,3-cyclohexyl amide derivatives as novel mGluR5 negative allosteric modulators” (Bioorg Med Chem Lett, 2013).

Series [1] deals with T1, Metabotropic glutamate receptor 1 (Rattus norvegicus, UniProt P23385). The experiment in a line: Antagonist activity at rat mGluR1 expressed in HEK293 cells assessed as inhibition of Ca2+ mobilization by FLIPR assay. It is filed as functional, cell-based. The method in brief:
(§1)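 Rat mGluR1 stably in HEK293 cells (1.5% calf serum medium), seeded 24 h earlier, Fluo-4 loaded 1 h at 37 °C in HBSS/HEPES pH 7.4 with probenecid. Curves fitted with Hill equation.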
For orientation: A change in cytosolic calcium serves as a functional read-out for many receptors and channels.

A short description of series [2]: Fraction unbound in mouse brain. It counts as ADME, tissue-based.
Series [3] is described as follows: Kinetic solubility of the compound in potassium phosphate buffer after 4 hrs. It counts as physicochemical. The conditions noted are these: read-out: Kinetic_solubility. The method in brief: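 Kinetic solubility: compound from 10 mM DMSO stock diluted into 25 mM potassium phosphate buffer and shaken 4 h. Supernatant analyzed by UPLC with PDA detection at 254 nm.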

Series [4] in a line: Volume of distribution at steady state in Sprague-Dawley rat at 1 mg/kg, iv or 2 mg/kg, po. It counts as ADME, organism-based. The conditions noted are these: in vivo, read-out: Vdss. The method in brief: (§2)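 Sprague-Dawley rats (n = 2) dosed in a cross-over design with a 24 h washout: 1 mg/kg IV and 2 mg/kg PO in 20% hydroxypropyl-β-cyclodextrin in water. Rat hepatic blood flow was taken as 20 mL/min.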

Series [5] relates to Rattus norvegicus. The series is described as follows: Plasma clearance in Sprague-Dawley rat at 1 mg/kg, iv or 2 mg/kg, po relative to hepatic blood flow. It counts as ADME, organism-based. The conditions noted are these: in vivo. The method in brief: as §2
Series [6] has as its target T1, Metabotropic glutamate receptor 1. The experiment in a line: Agonist activity at rat mGluR1 expressed in HEK293 cells assessed as Ca2+ mobilization by FLIPR assay. It counts as functional, cell-based. The method, boiled down:
as §1

Series [7] in a line: Fraction unbound in rat brain. It is filed as ADME, tissue-based.
Series [8] has as its system Rattus norvegicus. The series is described as follows: AUC ( 0 to infinity) in Sprague-Dawley rat at 1 mg/kg, iv. It is filed as ADME, organism-based, Plasma. On the set-up: time infinity, dose 1 mg/kg, route intravenous. The conditions noted are these: in vivo. The method, boiled down: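 Sprague-Dawley rats (n = 2), cross-over design with 24 h washout between routes; 1 mg/kg iv in 20% hydroxypropyl-β-cyclodextrin in water; plasma AUC0-inf derived from concentration–time profile.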

In series [9] the test system is Plasma. The experiment in a line: Fraction unbound in mouse plasma. It counts as ADME, cell-free.
Series [10] is described as follows: Partition co-efficient, log D at pH 7.4 of the compound by shake flask method. It is filed as physicochemical. The conditions noted are these: buffer.
Series [11] in a line: Plasma protein binding in human. It counts as ADME, cell-free. As to conditions: read-out: PPB (converted).
The subject of another series is Liver. The experiment in a line: Intrinsic clearance in mouse liver microsomes. It is filed as ADME, Microsome.
A short description of series [12]: Drug uptake in CD-1 mouse brain at 10 mg/kg, sc at 1 hr. As to conditions: read-out: Drug uptake. On the set-up: dose 10 mg/kg, route subcutaneous. It is filed as ADME, organism-based. The method, boiled down:
(§3)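 CD-1 mice (n = 2), 10 mg/kg SC in 20% hydroxypropyl-β-cyclodextrin in water. Brain and plasma sampled at 1 h; averages reported. Quantification limits were 2 ng/g for brain and 2 ng/mL for plasma. Kupp is the ratio of unbound brain to unbound plasma concentration.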

In series [13] the target is T2, Metabotropic glutamate receptor 5 (Homo sapiens, UniProt P41594). The experiment in a line: Antagonist activity at human mGluR5 expressed in HEK293 cells assessed as inhibition of Ca2+ mobilization by FLIPR assay. It is filed as functional, cell-based.
T2 sequence (P41594 whole entry): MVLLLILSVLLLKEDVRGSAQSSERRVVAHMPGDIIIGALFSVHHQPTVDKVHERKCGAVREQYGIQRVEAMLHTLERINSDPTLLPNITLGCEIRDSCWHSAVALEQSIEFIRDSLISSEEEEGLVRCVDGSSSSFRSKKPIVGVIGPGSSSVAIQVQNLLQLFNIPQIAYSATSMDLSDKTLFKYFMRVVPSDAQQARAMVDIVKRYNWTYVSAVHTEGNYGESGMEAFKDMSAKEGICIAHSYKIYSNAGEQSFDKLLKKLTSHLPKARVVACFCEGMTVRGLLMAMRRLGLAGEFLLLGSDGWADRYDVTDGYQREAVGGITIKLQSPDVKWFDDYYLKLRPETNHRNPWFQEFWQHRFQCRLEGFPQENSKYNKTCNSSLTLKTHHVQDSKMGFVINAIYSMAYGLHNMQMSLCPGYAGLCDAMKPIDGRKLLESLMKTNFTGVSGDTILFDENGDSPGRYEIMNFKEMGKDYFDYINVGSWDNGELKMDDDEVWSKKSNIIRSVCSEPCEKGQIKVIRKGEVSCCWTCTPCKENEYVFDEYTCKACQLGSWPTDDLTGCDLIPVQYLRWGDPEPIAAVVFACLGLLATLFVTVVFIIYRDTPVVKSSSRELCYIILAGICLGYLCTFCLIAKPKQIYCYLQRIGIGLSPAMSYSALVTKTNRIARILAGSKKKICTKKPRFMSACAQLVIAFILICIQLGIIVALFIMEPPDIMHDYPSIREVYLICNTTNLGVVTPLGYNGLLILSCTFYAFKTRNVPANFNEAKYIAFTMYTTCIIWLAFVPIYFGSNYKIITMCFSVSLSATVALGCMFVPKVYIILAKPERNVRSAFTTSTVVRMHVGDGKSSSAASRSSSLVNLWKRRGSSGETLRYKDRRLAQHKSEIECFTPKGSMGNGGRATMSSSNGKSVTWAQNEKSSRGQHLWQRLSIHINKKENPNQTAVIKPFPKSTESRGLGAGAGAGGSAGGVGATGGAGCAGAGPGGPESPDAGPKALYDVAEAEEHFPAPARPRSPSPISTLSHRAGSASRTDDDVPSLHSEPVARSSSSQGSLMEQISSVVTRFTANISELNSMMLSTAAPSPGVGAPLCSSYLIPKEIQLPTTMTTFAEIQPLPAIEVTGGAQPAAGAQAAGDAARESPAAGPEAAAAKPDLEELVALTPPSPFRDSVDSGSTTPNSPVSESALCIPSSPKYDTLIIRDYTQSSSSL
A short description of series [14]: Cmax in Sprague-Dawley rat at 1 mg/kg, iv or 2 mg/kg, po. It is filed as ADME, organism-based. As to conditions: in vivo. The method in brief:
as §2

Series [15] can be described thus: Plasma concentration in CD-1 mouse at 10 mg/kg, sc at 1 hr. It is filed as ADME, organism-based. The arrangement: dose 10 mg/kg, route subcutaneous. The method, boiled down:
as §3

In series [16] the test system is Rattus norvegicus. The experiment in a line: AUC ( 0 to infinity) in Sprague-Dawley rat at 2 mg/kg, po. It counts as ADME, organism-based, Plasma. The arrangement: dose 2 mg/kg, route oral, time infinity. The conditions noted are these: in vivo. The method, boiled down: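 Sprague-Dawley rats (n = 2), cross-over design with 24 h washout between routes; 2 mg/kg oral in 20% hydroxypropyl-β-cyclodextrin in water; plasma AUC0-inf derived from concentration–time profile.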

A short description of series [17]: Ratio of drug uptake in brain to plasma of CD-1 mouse at 10 mg/kg, sc at 1 hr. It counts as ADME, organism-based. The arrangement: dose 10 mg/kg, route subcutaneous. As to conditions: read-out: BPR. The method, boiled down: as §3
Series [18] in a line: Half life in Sprague-Dawley rat at 1 mg/kg, iv or 2 mg/kg, po. It counts as ADME, organism-based. As to conditions: in vivo. The method in brief:
as §2

Series [19] is described as follows: Plasma clearance in Sprague-Dawley rat at 1 mg/kg, iv or 2 mg/kg, po. It is filed as ADME, organism-based. The method in brief:
as §2

Series [20] has as its system Plasma. The series is described as follows: Fraction unbound in rat plasma. It is filed as ADME, cell-free.
The subject of series [21] is Liver microsomes. The series is described as follows: Intrinsic clearance in rat liver microsomes. It is filed as ADME, Microsome. In general terms: Microsomes from liver hold many membrane-bound enzymes, among them those of drug oxidation.
For series [22], the target named is T2, Metabotropic glutamate receptor 5. The series is described as follows: Displacement of [3H]-ABP688 from human mGluR5 expressed in HEK293 cells after 60 mins by scintillation counting. It is filed as cell-based. In general terms: In a radioligand displacement assay an active substance lowers the binding of a labelled ligand.
The nature of series [23]: Ratio of fraction unbound in brain to plasma of CD-1 mouse brain at 10 mg/kg, sc at 1 hr. It is filed as ADME, organism-based. On the set-up: dose 10 mg/kg, route subcutaneous. As to conditions: in vivo. The method in brief: as §3
For series [24], the system named is Rattus norvegicus. The series is described as follows: Bioavailability in Sprague-Dawley rat at 1 mg/kg, iv or 2 mg/kg, po. As to conditions: in vivo. It counts as ADME, organism-based. The method, boiled down: as §2
Series [25] can be described thus: Tmax in Sprague-Dawley rat at 1 mg/kg, iv or 2 mg/kg, po. It is filed as ADME, organism-based. The conditions noted are these: in vivo. The method, boiled down:
as §2

Series [26] has as its system Liver microsomes. The series is described as follows: Intrinsic clearance in human liver microsomes. It counts as ADME, Microsome. On the set-up: unit not given here.
The nature of series [27]: Drug uptake in Sprague-Dawley rat brain at 10 mg/kg, po at 1 hr. It counts as ADME, organism-based. As to conditions: read-out: Drug uptake. On the set-up: dose 10 mg/kg, route oral.
A short description of series [28]: Ratio of drug uptake in brain to plasma of Sprague-Dawley rat at 10 mg/kg, po at 1 hr. It is filed as ADME, organism-based. The arrangement: dose 10 mg/kg, route oral. The conditions noted are these: read-out: BPR.
Series [29] in a line: Plasma concentration in Sprague-Dawley rat at 10 mg/kg, po at 1 hr. It is filed as ADME, organism-based. On the set-up: dose 10 mg/kg, route oral.

Structures are written as SMILES. Converted amounts (≈) assume the structure as drawn. Bounds are passed on as bounds.

T1 sequence (P23385 whole entry): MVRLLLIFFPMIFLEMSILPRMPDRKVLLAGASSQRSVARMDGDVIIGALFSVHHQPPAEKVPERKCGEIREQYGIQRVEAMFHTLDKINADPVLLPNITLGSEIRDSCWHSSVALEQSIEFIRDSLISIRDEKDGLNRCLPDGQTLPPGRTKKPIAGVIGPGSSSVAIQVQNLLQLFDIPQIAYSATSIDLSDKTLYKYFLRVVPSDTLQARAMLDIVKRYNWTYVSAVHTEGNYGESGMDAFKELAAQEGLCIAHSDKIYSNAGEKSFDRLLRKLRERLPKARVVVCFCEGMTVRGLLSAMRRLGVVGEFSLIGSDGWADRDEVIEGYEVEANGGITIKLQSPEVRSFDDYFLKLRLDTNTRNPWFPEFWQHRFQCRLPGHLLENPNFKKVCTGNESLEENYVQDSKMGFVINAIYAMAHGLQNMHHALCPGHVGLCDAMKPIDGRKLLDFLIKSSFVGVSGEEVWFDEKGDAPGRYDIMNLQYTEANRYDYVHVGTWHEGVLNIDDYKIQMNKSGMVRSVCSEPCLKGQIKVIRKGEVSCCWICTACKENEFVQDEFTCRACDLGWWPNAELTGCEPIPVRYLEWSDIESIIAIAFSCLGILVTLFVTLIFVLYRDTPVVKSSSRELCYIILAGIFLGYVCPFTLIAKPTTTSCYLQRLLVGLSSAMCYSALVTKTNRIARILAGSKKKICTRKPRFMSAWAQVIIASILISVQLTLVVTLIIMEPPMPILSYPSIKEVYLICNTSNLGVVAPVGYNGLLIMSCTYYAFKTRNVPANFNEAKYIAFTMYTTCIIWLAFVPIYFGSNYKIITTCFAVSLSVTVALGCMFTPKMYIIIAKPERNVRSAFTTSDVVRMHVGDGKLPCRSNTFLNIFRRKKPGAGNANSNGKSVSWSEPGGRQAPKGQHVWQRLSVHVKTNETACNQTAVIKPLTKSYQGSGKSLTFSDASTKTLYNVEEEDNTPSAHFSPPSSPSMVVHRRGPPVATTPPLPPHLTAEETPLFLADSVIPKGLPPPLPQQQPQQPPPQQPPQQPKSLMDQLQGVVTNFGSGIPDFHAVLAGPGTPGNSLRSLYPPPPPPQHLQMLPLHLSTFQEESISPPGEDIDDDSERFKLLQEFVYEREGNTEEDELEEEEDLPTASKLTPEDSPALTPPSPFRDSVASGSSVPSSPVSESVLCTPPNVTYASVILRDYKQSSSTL

As for `O=C(N[C@@H]1CCC[C@@H](NC(=O)c2ccccn2)C1)c1cccc(Cl)c1`, the IC50 (usually the concentration that inhibits the measured activity by half) in [1] is more than 10000 nM; in [13], 62 nM. Also, the fraction unbound in series [2] is 0.22; in series [7] it was 0.13; in [11], 0.065. For the same compound, in series [3], the solubility kinetic at 4 h came to 240 µM (≈ 85.9 µg/mL). In addition, the Vd in series [4] came out at 3.4 L/kg. Moreover, in the series on Rattus norvegicus [5], the CL amounted to 85%. The EC50 – broadly, the concentration needed to bring the measured effect to its halfway point – in series [6] was more than 10000 nM. The AUC (commonly the area under the concentration-time curve, a measure of exposure) in the series with Rattus norvegicus [8] was 260 ng·h/mL; in the series with Rattus norvegicus [16] it was 530 ng·h/mL. For the same compound, the “Cp(f)” value in the series on Plasma [9] is listed as 11%; with Plasma [20], 14%. Moreover, in series [10], the logD (in general, the decadic logarithm of the distribution of all forms, ionised or not, between an organic phase and buffer at a given pH) came out at 3.2. The values for the Intrinsic clearance with Liver, with Liver microsomes [21] and with Liver microsomes [26] were 9 mL/min, 41 mL/min and 1.1, respectively. Moreover, the values for the concentration at 1 h in [12] and in [15] were 170 nM and 500 nM, respectively. The highest level in series [14] (Cmax) was 220 ng/mL. Also, the Kp at 1 h in [17] amounted to 0.34. The half-life (commonly the time needed for the level to fall by half in the phase considered) in [18] is 0.6 h. Moreover, the clearance in [19] was 68.3 mL/min/kg. In series [22], the affinity, expressed as Ki, was 205 nM. In addition, the Ratio in series [23] was 0.67. For the same compound, the bioavailability (in general, the share of a dose that reaches the circulation, judged against a reference dose that is usually intravenous) with Rattus norvegicus [24] is 80%. In addition, the Tmax (usually the time at which the peak concentration occurs) in series [25] turned out to be 2 h.
Turning to `O=C(N[C@H]1CCC[C@]2(CN=C(c3cccc(Cl)c3)O2)C1)c1ccccn1`, the IC50 is more than 10000 nM in series [1] and 115 nM in series [13]. The compound further registered a fraction unbound in [2] of 0.005. In addition, in series [6], the EC50 was more than 10000 nM. Moreover, the concentration at 1 h is 5 nM in [27], 8 nM in [29], 1160 nM in series [12] and 1160 nM in series [15]. Further, the Kp at 1 h in series [28] is 0.6; in series [17] it was 1. Also, in the series with Plasma [9], the “Cp(f)” value was 0.3%. Further, the Intrinsic clearance was 8.8 mL/min with Liver, 160 mL/min in the series on Liver microsomes [21] and 13 in the series on Liver microsomes [26]. The Ki – broadly, the equilibrium dissociation constant of an inhibitor or competing ligand from its target – in series [22] was found to be 178 nM. For the same compound, the Ratio in series [23] came to 1.6.
